From ChEMBL document CHEMBL5236623, “Designing Selective Drug-like Molecular Glues for the Glucocorticoid Receptor/14-3-3 Protein-Protein Interaction” (J Med Chem, 2022)
Active and inactive are the calls of the source. The calls are words filed in the database; no cut-off is given here.

How the values were obtained:
[1] = species: Homo sapiens; assay: (§1) Stabilization of fluorescently-labeled human ER_pT594 peptide/human 14-3-3 zeta expressed in Escherichia coli BL21 (DE3)STAR competent cells protein-protein interaction assessed as increase in FP signal of 14-3-3/phosphopeptide complex at […] incubated for 1 hr by Fluorescence polarization assay
[2] = species: Homo sapiens; assay: (§2) Stabilization of fluorescently-labeled human GR_pT524 peptide/human 14-3-3 zeta expressed in Escherichia coli BL21 (DE3)STAR competent cells protein-protein interaction assessed as increase in FP signal of 14-3-3/phosphopeptide complex at […] incubated for 1 hr by Fluorescence polarization assay
[3] = species: Homo sapiens; assay: Selectivity index, ratio of EC20 for stabilization of fluorescently-labeled human GR_pT524 peptide/human 14-3-3 zeta expressed in Escherichia coli BL21 (DE3)STAR competent cells protein-protein interaction to EC20 for stabilization of fluorescently-labeled human ER_pT594 peptide/human 14-3-3 zeta expressed in Escherichia coli BL21 (DE3)STAR competent cells protein-protein interaction
[4] = species: Homo sapiens; assay: Stabilization of fluorescently-labeled human GR_pT524 peptide/human 14-3-3 zeta expressed in Escherichia coli BL21 (DE3)STAR competent cells protein-protein interaction assessed as increase in FP signal of 14-3-3/phosphopeptide complex incubated for 1 hr by Fluorescence polarization assay
Outline: (§3)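 14-3-3ζ/phosphopeptide fluorescence polarization assay run as a concentration-response. EC1.2 is the compound concentration (μM) giving a 20% rise in FP signal of the 14-3-3/phosphopeptide complex, read from the curve. Triplicate, three independent experiments, errors as standard deviation.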

[5] = Apparent permeability across apical to basolateral side in human Caco-2 cells at 10 uM incubated for 2 hrs; type: ADME, cell-based; settings: caco-2, 2 h
[6] = species: Homo sapiens; assay: as §2, with “assessed as fold increase in” for “assessed as increase in”, “polarization assay relative to DMSO” for “polarization assay”
[7] = species: Homo sapiens; assay: Stabilization of fluorescently-labeled human ER_pT594 peptide/human 14-3-3 zeta expressed in Escherichia coli BL21 (DE3)STAR competent cells protein-protein interaction assessed as increase in FP signal of 14-3-3/phosphopeptide complex incubated for 1 hr by Fluorescence polarization assay; outline: as §3
[8] = species: Homo sapiens; assay: as §1, with “assessed as fold increase in” for “assessed as increase in”, “polarization assay relative to DMSO” for “polarization assay”
[9] = target: T1, Glucocorticoid receptor (Homo sapiens) (UniProt P04150); assay: Displacement of [3H]dexamethasone from human glucocorticoid receptor by scintillation based radioligand binding assay
T1 sequence (whole entry): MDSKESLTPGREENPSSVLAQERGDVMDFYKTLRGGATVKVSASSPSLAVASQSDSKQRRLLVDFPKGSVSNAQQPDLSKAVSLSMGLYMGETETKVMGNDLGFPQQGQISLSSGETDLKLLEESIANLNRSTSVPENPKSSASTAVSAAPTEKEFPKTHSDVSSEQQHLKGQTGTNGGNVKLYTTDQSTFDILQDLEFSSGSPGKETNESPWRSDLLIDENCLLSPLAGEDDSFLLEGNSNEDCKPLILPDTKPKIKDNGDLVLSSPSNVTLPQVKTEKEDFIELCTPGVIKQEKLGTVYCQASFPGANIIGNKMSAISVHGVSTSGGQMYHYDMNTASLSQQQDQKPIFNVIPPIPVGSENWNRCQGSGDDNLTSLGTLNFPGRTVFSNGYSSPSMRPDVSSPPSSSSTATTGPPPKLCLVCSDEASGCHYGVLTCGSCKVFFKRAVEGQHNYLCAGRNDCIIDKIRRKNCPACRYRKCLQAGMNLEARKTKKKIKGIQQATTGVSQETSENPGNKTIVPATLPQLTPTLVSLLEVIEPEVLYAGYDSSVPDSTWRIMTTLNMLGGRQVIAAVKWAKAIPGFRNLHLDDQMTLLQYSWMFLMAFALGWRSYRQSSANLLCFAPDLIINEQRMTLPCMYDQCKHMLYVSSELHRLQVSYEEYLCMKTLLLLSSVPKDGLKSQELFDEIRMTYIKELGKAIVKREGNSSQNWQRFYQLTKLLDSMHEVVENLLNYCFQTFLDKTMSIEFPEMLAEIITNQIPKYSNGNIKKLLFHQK

[10] = species: Homo sapiens; assay: Stabilization of human GR_pT524 peptide/6His-tagged human 14-3-3 zeta protein-protein interaction at 1 mM by surface plasmon resonance analysis

SMILES	Activity [1]	EC20 [4]	fold change (FC) [6]	EC20 [7]	fold change (FC) [8]	other results
O=C(C1=C(O)C(=O)N(c2ccc(O)c(C(=O)O)c2)C1c1ccccc1)c1ccccc1 (stereo not drawn)	inactive					Activity [2]: inactive
O=C(C1=C(O)C(=O)N(c2ccc(O)c(C(=O)O)c2)C1c1ccc([N+](=O)[O-])cc1)c1ccccc1 (stereo not drawn)		63 µM	1.4	28 µM	1.9	Ratio [3]: 2; Papp [5]: 0.047 10^-6 cm/s
O=C(C1=C(O)C(=O)N(c2ccc(O)c(C(=O)O)c2)C1c1ccc([N+](=O)[O-])cc1)c1cccc(OC(F)F)c1 (stereo not drawn)	inactive					Activity [2]: inactive
O=C(C1=C(O)C(=O)N(c2ccc(O)c(C(=O)O)c2)[C@@H]1c1ccc([N+](=O)[O-])cc1)c1ccc(Cl)cc1		30 µM				
O=C(C1=C(O)C(=O)N(c2ccc(O)c(C(=O)O)c2)[C@H]1c1ccc([N+](=O)[O-])cc1)c1ccccc1	inactive	162 µM	1.2			
O=C(C1=C(O)C(=O)N(c2ccc(O)c(C(=O)O)c2)C1c1ccc([N+](=O)[O-])cc1)c1ccc(Cl)cc1 (racemic)		42 µM				Activity [9]: inactive
O=C(C1=C(O)C(=O)N(c2ccc(O)c(C(=O)O)c2)[C@@H]1c1ccc([N+](=O)[O-])cc1)c1ccccc1		32 µM	1.6	15 µM	2.3	
O=C(O)c1cc(N2C(=O)C(O)=C(C(=O)c3ccccc3Cl)C2c2ccc([N+](=O)[O-])cc2)ccc1O (stereo not drawn)		96 µM	1.2	73 µM	1.4	
O=C(C1=C(O)C(=O)N(c2ccccc2O)C1c1ccc([N+](=O)[O-])cc1)c1ccccc1 (stereo not drawn)				75 µM	1.4	Papp [5]: 0.25 10^-6 cm/s; Activity [2]: inactive
O=C(C1=C(O)C(=O)N(c2ccc(O)c(C(=O)O)c2)[C@H]1c1ccc([N+](=O)[O-])cc1)c1ccc(Cl)cc1	inactive	126 µM				
O=C(C1=C(O)C(=O)N(c2ccc(O)c(C(=O)O)c2)C1c1ccc2c(c1)COC2=O)c1ccccc1 (stereo not drawn)		150 µM	1.2	63 µM	1.6	
O=C(O)c1cc(N2C(=O)C(O)=C(c3ccccc3)C2c2ccc([N+](=O)[O-])cc2)ccc1O (single isomer, unassigned; (-))	inactive	40 µM	1.5			
Nc1ccc(C2C(C(=O)c3ccccc3)=C(O)C(=O)N2c2ccc(O)c(C(=O)O)c2)cc1 (stereo not drawn)	inactive					Activity [2]: inactive
O=C(C1=C(O)C(=O)N(c2ccc(O)cc2)C1c1ccc([N+](=O)[O-])cc1)c1ccccc1 (stereo not drawn)				87 µM	1.6	Papp [5]: 0.13 10^-6 cm/s; Activity [2]: inactive
C=CC(C)(C)OC[C@H]1O[C@H](O[C@@H]2C3=C([C@H](C)COC(C)=O)C[C@H](O)[C@]3(C)/C=C3/[C@@H](COC)CC[C@H]3[C@@H](C)[C@H]2O)[C@H](O)[C@@H](O)[C@@H]1O						Activity [10]: inactive; Activity [4]: inactive
O=C(O)c1cc(N2C(=O)C(O)=C(c3ccccc3)C2c2ccc([N+](=O)[O-])cc2)ccc1O (racemic)	inactive	45 µM	1.4			
O=C(O)c1cc(N2C(=O)C(O)=C(Cc3ccccc3)C2c2ccc([N+](=O)[O-])cc2)ccc1O (stereo not drawn)		82 µM	1.3	175 µM	1.2	
O=C(O)c1cc(N2C(=O)C(O)=C(c3ccccc3)C2c2ccc([N+](=O)[O-])cc2)ccc1O (single isomer, unassigned; (+))	inactive					
